# Test system: HEK-293T
# Assay: Multiplex assay against HEK293T
# Type: toxicity, cell-based
# Conditions: human
# How it was run: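 Compound was added to live cells that had been stained at seeding with Hoechst33342, BioTracker Green Microtubule Cytoskeleton Dye, MitoTracker Red and Annexin V Alexa Fluor 680, and imaging followed on a CQ1 microscope at 37°C and 5% CO2. CellPathfinder machine-learning gating divided cells into Hoechst high-intensity objects or normal cells, normal cells into healthy, pyknosed or fragmented nuclei, and pyknosed cells into mitotic or apoptotic. Tubulin, mitochondrial-mass and membrane-permeability phenotypes are per cents of healthy-nucleus cells.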
# [1] = 12 h, 1 µM, compound concentration 1 uM, replicate 1
# [2] = 12 h, 1 µM, compound concentration 1 uM, replicate 2
# [3] = 12 h, 10 µM, compound concentration 10 uM, replicate 1
# [4] = 12 h, 10 µM, compound concentration 10 uM, replicate 2
# [5] = 24 h, 1 µM, compound concentration 1 uM, replicate 1
# [6] = 24 h, 1 µM, compound concentration 1 uM, replicate 2
# [7] = 24 h, 10 µM, compound concentration 10 uM, replicate 1
# [8] = 24 h, 10 µM, compound concentration 10 uM, replicate 2
# [9] = 48 h, 1 µM, compound concentration 1 uM, replicate 1
# [10] = 48 h, 1 µM, compound concentration 1 uM, replicate 2
# [11] = 48 h, 10 µM, compound concentration 10 uM, replicate 1
# [12] = 48 h, 10 µM, compound concentration 10 uM, replicate 2
compound,measurement,setting,value
CN1CCC(C(=O)c2cccc(NC(=O)c3c(F)cc(F)cc3F)n2)CC1,Population Apoptotic (%),[1],32%
same,Population Fragmented Nuclei (%),[1],5%
same,Population Healthy Nuclei (%),[1],82%
same,Population Hoechst High Intensity Objects (%),[1],8%
same,Population Membrane Permeable-Phenotype (%),[1],0%
same,Population Mitochondria Different-Phenotype (%),[1],51%
same,Population Mitotic Cells (%),[1],67%
same,Population Normal (%),[1],91%
same,Population Pyknosed Nuclei (%),[1],11%
same,Population Tubulin-Different-Phenotype (%),[1],31%
same,Total Cell Count,[1],396
same,Population Apoptotic (%),[2],52%
same,Population Hoechst High Intensity Objects (%),[2],7%
same,Population Mitochondria Different-Phenotype (%),[2],59%
same,Population Mitotic Cells (%),[2],47%
same,Population Normal (%),[2],92%
same,Population Pyknosed Nuclei (%),[2],12%
same,Population Tubulin-Different-Phenotype (%),[2],20%
same,Total Cell Count,[2],352
same,Population Apoptotic (%),[3],52%
same,Population Fragmented Nuclei (%),[3],6%
same,Population Healthy Nuclei (%),[3],80%
same,Population Hoechst High Intensity Objects (%),[3],8%
same,Population Membrane Permeable-Phenotype (%),[3],1%
same,Population Mitochondria Different-Phenotype (%),[3],55%
same,Population Mitotic Cells (%),[3],47%
same,Population Normal (%),[3],91%
same,Population Pyknosed Nuclei (%),[3],12%
same,Population Tubulin-Different-Phenotype (%),[3],50%
same,Total Cell Count,[3],445
same,Population Apoptotic (%),[4],53%
same,Population Hoechst High Intensity Objects (%),[4],10%
same,Population Membrane Permeable-Phenotype (%),[4],0%
same,Population Mitochondria Different-Phenotype (%),[4],77%
same,Population Mitotic Cells (%),[4],46%
same,Population Normal (%),[4],89%
same,Population Pyknosed Nuclei (%),[4],13%
same,Total Cell Count,[4],401
same,Population Apoptotic (%),[5],26%
same,Population Fragmented Nuclei (%),[5],11%
same,Population Healthy Nuclei (%),[5],74%
same,Population Hoechst High Intensity Objects (%),[5],4%
same,Population Membrane Permeable-Phenotype (%),[5],0%
same,Population Mitochondria Different-Phenotype (%),[5],30%
same,Population Mitotic Cells (%),[5],73%
same,Population Normal (%),[5],95%
same,Population Pyknosed Nuclei (%),[5],13%
same,Population Tubulin-Different-Phenotype (%),[5],20%
same,Total Cell Count,[5],504
same,Population Apoptotic (%),[6],42%
same,Population Fragmented Nuclei (%),[6],8%
same,Population Healthy Nuclei (%),[6],83%
same,Population Hoechst High Intensity Objects (%),[6],3%
same,Population Mitochondria Different-Phenotype (%),[6],39%
same,Population Mitotic Cells (%),[6],57%
same,Population Normal (%),[6],96%
same,Population Pyknosed Nuclei (%),[6],7%
same,Population Tubulin-Different-Phenotype (%),[6],17%
same,Total Cell Count,[6],478
same,Population Apoptotic (%),[7],25%
same,Population Fragmented Nuclei (%),[7],10%
same,Population Healthy Nuclei (%),[7],76%
same,Population Hoechst High Intensity Objects (%),[7],6%
same,Population Membrane Permeable-Phenotype (%),[7],0%
same,Population Mitochondria Different-Phenotype (%),[7],48%
same,Population Mitotic Cells (%),[7],75%
same,Population Normal (%),[7],93%
same,Population Pyknosed Nuclei (%),[7],13%
same,Population Tubulin-Different-Phenotype (%),[7],41%
same,Total Cell Count,[7],583
same,Population Apoptotic (%),[8],52%
same,Population Fragmented Nuclei (%),[8],8%
same,Population Healthy Nuclei (%),[8],81%
same,Population Hoechst High Intensity Objects (%),[8],8%
same,Population Mitochondria Different-Phenotype (%),[8],64%
same,Population Mitotic Cells (%),[8],47%
same,Population Normal (%),[8],91%
same,Population Pyknosed Nuclei (%),[8],9%
same,Population Tubulin-Different-Phenotype (%),[8],34%
same,Total Cell Count,[8],467
same,Population Apoptotic (%),[9],22%
same,Population Fragmented Nuclei (%),[9],11%
same,Population Healthy Nuclei (%),[9],80%
same,Population Hoechst High Intensity Objects (%),[9],3%
same,Population Membrane Permeable-Phenotype (%),[9],1%
same,Population Mitochondria Different-Phenotype (%),[9],19%
same,Population Mitotic Cells (%),[9],77%
same,Population Normal (%),[9],96%
same,Population Pyknosed Nuclei (%),[9],7%
same,Population Tubulin-Different-Phenotype (%),[9],12%
same,Total Cell Count,[9],884
same,Population Apoptotic (%),[10],34%
same,Population Fragmented Nuclei (%),[10],9%
same,Population Healthy Nuclei (%),[10],84%
same,Population Mitochondria Different-Phenotype (%),[10],24%
same,Population Mitotic Cells (%),[10],65%
same,Population Pyknosed Nuclei (%),[10],5%
same,Population Tubulin-Different-Phenotype (%),[10],10%
same,Total Cell Count,[10],692
same,Population Apoptotic (%),[11],30%
same,Population Fragmented Nuclei (%),[11],13%
same,Population Healthy Nuclei (%),[11],79%
same,Population Hoechst High Intensity Objects (%),[11],4%
same,Population Membrane Permeable-Phenotype (%),[11],0%
same,Population Mitochondria Different-Phenotype (%),[11],35%
same,Population Mitotic Cells (%),[11],69%
same,Population Normal (%),[11],95%
same,Population Pyknosed Nuclei (%),[11],7%
same,Population Tubulin-Different-Phenotype (%),[11],23%
same,Total Cell Count,[11],803
same,Population Apoptotic (%),[12],28%
same,Population Fragmented Nuclei (%),[12],10%
same,Population Healthy Nuclei (%),[12],81%
same,Population Hoechst High Intensity Objects (%),[12],7%
same,Population Mitochondria Different-Phenotype (%),[12],42%
same,Population Mitotic Cells (%),[12],71%
same,Population Normal (%),[12],92%
same,Population Tubulin-Different-Phenotype (%),[12],25%
same,Total Cell Count,[12],671
Cc1cc(=O)n(C)c2cc(N3C(=O)CC[C@H](NS(=O)(=O)CC(C)C)[C@H]3c3ccc(Cl)cc3)ccc12,Population Apoptotic (%),[1],43%
same,Population Fragmented Nuclei (%),[1],7%
same,Population Healthy Nuclei (%),[1],83%
same,Population Hoechst High Intensity Objects (%),[1],8%
same,Population Membrane Permeable-Phenotype (%),[1],0%
same,Population Mitochondria Different-Phenotype (%),[1],41%
same,Population Mitotic Cells (%),[1],56%
same,Population Normal (%),[1],91%
same,Population Pyknosed Nuclei (%),[1],8%
same,Population Tubulin-Different-Phenotype (%),[1],32%
same,Total Cell Count,[1],454
same,Population Apoptotic (%),[2],63%
same,Population Fragmented Nuclei (%),[2],6%
same,Population Healthy Nuclei (%),[2],78%
same,Population Hoechst High Intensity Objects (%),[2],6%
same,Population Mitochondria Different-Phenotype (%),[2],53%
same,Population Mitotic Cells (%),[2],36%
same,Population Normal (%),[2],93%
same,Population Pyknosed Nuclei (%),[2],14%
same,Population Tubulin-Different-Phenotype (%),[2],14%
same,Total Cell Count,[2],265
same,Population Apoptotic (%),[3],47%
same,Population Fragmented Nuclei (%),[3],4%
same,Population Healthy Nuclei (%),[3],70%
same,Population Hoechst High Intensity Objects (%),[3],11%
same,Population Membrane Permeable-Phenotype (%),[3],0%
same,Population Mitochondria Different-Phenotype (%),[3],75%
same,Population Mitotic Cells (%),[3],52%
same,Population Normal (%),[3],88%
same,Population Pyknosed Nuclei (%),[3],24%
same,Population Tubulin-Different-Phenotype (%),[3],81%
same,Total Cell Count,[3],368
same,Population Apoptotic (%),[4],50%
same,Population Fragmented Nuclei (%),[4],6%
same,Population Healthy Nuclei (%),[4],66%
same,Population Hoechst High Intensity Objects (%),[4],16%
same,Population Mitochondria Different-Phenotype (%),[4],86%
same,Population Mitotic Cells (%),[4],49%
same,Population Normal (%),[4],83%
same,Population Pyknosed Nuclei (%),[4],27%
same,Population Tubulin-Different-Phenotype (%),[4],66%
same,Total Cell Count,[4],331
same,Population Apoptotic (%),[5],33%
same,Population Fragmented Nuclei (%),[5],9%
same,Population Healthy Nuclei (%),[5],81%
same,Population Hoechst High Intensity Objects (%),[5],4%
same,Population Membrane Permeable-Phenotype (%),[5],0%
same,Population Mitochondria Different-Phenotype (%),[5],25%
same,Population Mitotic Cells (%),[5],66%
same,Population Normal (%),[5],95%
same,Population Pyknosed Nuclei (%),[5],9%
same,Population Tubulin-Different-Phenotype (%),[5],19%
same,Total Cell Count,[5],646
same,Population Apoptotic (%),[6],36%
same,Population Fragmented Nuclei (%),[6],4%
same,Population Healthy Nuclei (%),[6],82%
same,Population Hoechst High Intensity Objects (%),[6],5%
same,Population Membrane Permeable-Phenotype (%),[6],1%
same,Population Mitochondria Different-Phenotype (%),[6],42%
same,Population Mitotic Cells (%),[6],63%
same,Population Normal (%),[6],94%
same,Population Pyknosed Nuclei (%),[6],13%
same,Population Tubulin-Different-Phenotype (%),[6],17%
same,Total Cell Count,[6],327
same,Population Apoptotic (%),[7],34%
same,Population Fragmented Nuclei (%),[7],7%
same,Population Healthy Nuclei (%),[7],72%
same,Population Hoechst High Intensity Objects (%),[7],9%
same,Population Membrane Permeable-Phenotype (%),[7],0%
same,Population Mitochondria Different-Phenotype (%),[7],67%
same,Population Mitotic Cells (%),[7],65%
same,Population Normal (%),[7],90%
same,Population Pyknosed Nuclei (%),[7],19%
same,Population Tubulin-Different-Phenotype (%),[7],67%
same,Total Cell Count,[7],419
same,Population Apoptotic (%),[8],76%
same,Population Fragmented Nuclei (%),[8],8%
same,Population Healthy Nuclei (%),[8],67%
same,Population Hoechst High Intensity Objects (%),[8],22%
same,Population Mitochondria Different-Phenotype (%),[8],85%
same,Population Mitotic Cells (%),[8],23%
same,Population Normal (%),[8],77%
same,Population Pyknosed Nuclei (%),[8],23%
same,Population Tubulin-Different-Phenotype (%),[8],71%
same,Total Cell Count,[8],328
same,Population Apoptotic (%),[9],25%
same,Population Fragmented Nuclei (%),[9],14%
same,Population Healthy Nuclei (%),[9],78%
same,Population Hoechst High Intensity Objects (%),[9],3%
same,Population Membrane Permeable-Phenotype (%),[9],0%
same,Population Mitochondria Different-Phenotype (%),[9],17%
same,Population Mitotic Cells (%),[9],74%
same,Population Normal (%),[9],96%
same,Population Pyknosed Nuclei (%),[9],6%
same,Population Tubulin-Different-Phenotype (%),[9],15%
same,Total Cell Count,[9],985
same,Population Apoptotic (%),[10],31%
same,Population Fragmented Nuclei (%),[10],11%
same,Population Healthy Nuclei (%),[10],79%
same,Population Hoechst High Intensity Objects (%),[10],7%
same,Population Mitochondria Different-Phenotype (%),[10],20%
same,Population Mitotic Cells (%),[10],68%
same,Population Normal (%),[10],92%
same,Population Pyknosed Nuclei (%),[10],9%
same,Population Tubulin-Different-Phenotype (%),[10],17%
same,Total Cell Count,[10],454
same,Population Apoptotic (%),[11],56%
same,Population Fragmented Nuclei (%),[11],12%
same,Population Healthy Nuclei (%),[11],77%
same,Population Hoechst High Intensity Objects (%),[11],10%
same,Population Membrane Permeable-Phenotype (%),[11],1%
same,Population Mitochondria Different-Phenotype (%),[11],67%
same,Population Mitotic Cells (%),[11],43%
same,Population Normal (%),[11],89%
same,Population Pyknosed Nuclei (%),[11],10%
same,Population Tubulin-Different-Phenotype (%),[11],58%
same,Total Cell Count,[11],548
same,Population Apoptotic (%),[12],66%
same,Population Healthy Nuclei (%),[12],67%
same,Population Hoechst High Intensity Objects (%),[12],19%
same,Population Membrane Permeable-Phenotype (%),[12],0%
same,Population Mitochondria Different-Phenotype (%),[12],76%
same,Population Mitotic Cells (%),[12],33%
same,Population Normal (%),[12],80%
same,Population Pyknosed Nuclei (%),[12],19%
same,Population Tubulin-Different-Phenotype (%),[12],56%
same,Total Cell Count,[12],371

# — ChEMBL document CHEMBL5058577, “EUbOPEN Chemogenomics Library 2 (Multiplex)” (2022)
